# Measured values: publication PMC10655119 (Journal of the American Chemical Society, 2023)
# Columns and labels:
# Assay type in all cases: cell-based
# [1] = test system: HeLa cells; assay: Protein-CPP; details: 1 h; for Delivery of I into the cytosol with CPP-additive at 2.5 μM: I 5 μM + CPP-additive 2.5 μM, serum-free
# [2] = test system: HeLa cells; assay: Time-lapse fluorescence microscopy of Cy5-labeled CPP-additives; details: for Time until nucleolar mCherry signals are observed: serum-free, images at 60 s intervals
# In short: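 HeLa cells given Cy5-labeled R10 peptide additives (1 μM), with or without the hydrophobic motif, in serum-free FluoroBrite DMEM. Confocal imaging at 5 and 10 min, with line-scan profiles of Cy5 distribution. For cotreatment, NLS-mCherry-R10 cargo (5 μM) and additive were added after 60 s of baseline imaging. Frames taken every 60 s for 15 min to track nucleolar mCherry.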
# [3] = test system: HeLa cells; assay: Lactate dehydrogenase; details: 1 h
# In short: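 HeLa cells exposed to CPP-additives at 2.5, 5 or 10 μM for 1 h in serum-free FluoroBrite DMEM. Membrane integrity judged by lactate dehydrogenase released into the medium. Mean ± SE of three biological replicates.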
# [4] = test system: HeLa cells; assay: Mitochondrial dehydrogenase; details: 1 h, serum-free FluoroBrite DMEM
# In short: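 HeLa cells exposed 1 h to CPP-additive (2.5, 5 or 10 μM) in serum-free FluoroBrite DMEM, then viability read by WST-1 reduction to formazan by mitochondrial dehydrogenase. For prolonged exposure, cells coincubated 1 h with NLS-mCherry-R10 cargo plus additive, supernatant replaced with fresh culture medium, and WST-1 read after 24 h.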
# [5] = HeLa, 2.5, 5 or 10 μM CPP-additive
# [6] = HeLa, 2.5, 5 or 10 μM CPP-additive, three biological replicates
compound,measurement,setting,value
"O=C(O)CCCc1ccc2ccc3cccc4ccc1c2c34 [PyB, pyrenebutyrate, reference compound]",Uptake of I at lowered I concentration with PyB,"[1]; PyB 50 μM 5 min, then I 5 μM",loss of enhanced uptake of I
same,Uptake of I after pretreatment with PyB at 10 μM and lower,"[1]; PyB 10 and 5 μM 5 min, then I",only endosomal uptake
TNB-Cy5-R10 [compound 22],Line-scan profile of Cy5 fluorescence after 10 min,[2]; 1 μM peptide alone,mainly observed within the interior of cells
same,Localisation of Cy5-labeled CPP-additive over time,"[2]; 1 μM peptide alone, serum-free FluoroBrite DMEM, 37 °C, time-lapse",quickly enters the cytosol
same,Time until nucleolar mCherry signals are observed,[2]; I 5 μM + Cy5-additive 1 μM,15 min
TNB-Cy5-R10-ILFF [compound 23],Line-scan profile of Cy5 fluorescence after 10 min,[2]; 1 μM peptide alone,remained concentrated around the cell periphery
same,Time until cell-surface-associated additive is internalized into endosomes,"[2]; 23 1 μM 5 min at 37 °C, washed, time-lapse 30 min",30 min
same,Cell membrane accumulation of additive in the presence of I,[2]; I 5 μM + Cy5-additive 1 μM,persisted even after 10 min
same,Time until nucleolar mCherry signals are observed,[2]; I 5 μM + Cy5-additive 1 μM,3 min
TNB-R10-FWF [compound 3],LDH release (membrane integrity),"[3]; HeLa, 5 μM CPP-additive",significantly released
same,Cytotoxicity (WST1 assay),"[4]; HeLa, 5 μM CPP-additive",no cytotoxicity
TNB-R10-ILIL [compound 4],LDH release (membrane integrity),[3]; [5],no LDH release
same,Cytotoxicity (WST1 assay),[4]; [6],no cytotoxic effect
TNB-R10-ILLL [compound 5],LDH release (membrane integrity),[3]; [5],no LDH release
same,Cytotoxicity (WST1 assay),[4]; [6],no cytotoxic effect
TNB-R10-Nal2 [compound 7],Delivery of I into the cytosol with CPP-additive at 2.5 μM,[1],successful delivery
TNB-R10-Nal [compound 6],Delivery of I into the cytosol with CPP-additive at 2.5 μM,[1],successful delivery
alk-Cy5-R10-ILFF [alkylated analogue],Membrane interaction and facilitation of protein-CPP uptake,"[2]; alk-Cy5-R10-ILFF 1 μM alone or with I 5 μM, 10 min",incapable of both interacting with the cell membrane and facilitating the uptake of protein-CPPs
